The target in data set [1] is T1, Tissue alpha-L-fucosidase (Bos taurus, UniProt Q2KIM0).
T1 sequence (Q2KIM0 whole entry): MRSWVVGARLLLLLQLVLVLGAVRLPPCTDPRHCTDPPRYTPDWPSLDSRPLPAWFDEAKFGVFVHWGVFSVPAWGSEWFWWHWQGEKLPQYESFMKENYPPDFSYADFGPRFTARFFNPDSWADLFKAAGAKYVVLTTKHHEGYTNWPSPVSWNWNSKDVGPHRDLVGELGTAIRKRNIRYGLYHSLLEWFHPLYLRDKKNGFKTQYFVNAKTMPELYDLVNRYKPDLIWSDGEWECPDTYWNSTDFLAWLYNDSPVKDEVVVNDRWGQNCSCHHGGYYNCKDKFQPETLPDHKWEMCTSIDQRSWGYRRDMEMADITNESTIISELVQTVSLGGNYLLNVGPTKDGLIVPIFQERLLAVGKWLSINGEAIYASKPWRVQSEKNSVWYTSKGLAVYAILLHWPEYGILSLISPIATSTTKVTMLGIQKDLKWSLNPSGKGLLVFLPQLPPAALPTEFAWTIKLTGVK
As to the kind of experiment: Inhibition of bovine kidney alpha fucosidase at pH 6.8. The gist of the method:
(§1)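 Nitrophenyl glycoside substrate hydrolysis in 0.1 M sodium phosphate, pH 6.8, 25 °C. Seven cuvettes hold a fixed inhibitor concentration and seven hold none, each across varying substrate levels. The reaction is started with diluted enzyme, and 4- or 2-nitrophenol release is followed at 400 nm for 2 min. Ki = [I]/(KM′/KM − 1) from KM with and without inhibitor.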

For another data set, the target named is Alpha-galactosidase (Coffea arabica, UniProt Q5DUH8). The data set can be described thus: Inhibition of green coffee beans alpha galactosidase at pH 6.8. The gist of the method: as §1
Alpha-galactosidase, sequence (Q5DUH8 whole entry): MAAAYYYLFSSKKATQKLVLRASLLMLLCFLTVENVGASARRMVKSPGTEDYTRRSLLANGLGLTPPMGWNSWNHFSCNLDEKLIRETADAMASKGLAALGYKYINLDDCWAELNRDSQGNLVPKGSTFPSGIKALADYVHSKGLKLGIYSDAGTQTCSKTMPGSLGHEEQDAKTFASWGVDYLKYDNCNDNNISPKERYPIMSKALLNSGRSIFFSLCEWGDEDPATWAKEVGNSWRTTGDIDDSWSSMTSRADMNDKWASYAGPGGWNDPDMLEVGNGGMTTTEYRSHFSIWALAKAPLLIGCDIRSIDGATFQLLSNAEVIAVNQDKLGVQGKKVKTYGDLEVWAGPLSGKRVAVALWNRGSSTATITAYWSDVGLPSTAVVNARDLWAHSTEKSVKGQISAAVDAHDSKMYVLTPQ
Data set [2] deals with T2, Tissue alpha-L-fucosidase (Homo sapiens, UniProt P04066).
T2 sequence (P04066 whole entry): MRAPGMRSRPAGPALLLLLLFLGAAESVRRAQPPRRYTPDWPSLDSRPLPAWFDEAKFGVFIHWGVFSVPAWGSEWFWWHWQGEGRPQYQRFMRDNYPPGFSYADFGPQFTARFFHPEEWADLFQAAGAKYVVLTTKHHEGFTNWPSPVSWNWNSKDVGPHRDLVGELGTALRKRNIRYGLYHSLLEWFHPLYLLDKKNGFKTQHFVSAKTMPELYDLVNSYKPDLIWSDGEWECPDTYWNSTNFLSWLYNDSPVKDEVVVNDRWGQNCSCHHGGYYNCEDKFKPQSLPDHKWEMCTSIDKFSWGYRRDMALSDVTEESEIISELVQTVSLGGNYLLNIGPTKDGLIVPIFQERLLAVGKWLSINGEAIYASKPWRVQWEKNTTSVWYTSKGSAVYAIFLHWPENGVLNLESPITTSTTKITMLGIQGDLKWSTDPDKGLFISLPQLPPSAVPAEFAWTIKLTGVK
As to the kind of experiment: Inhibition of human placenta alpha fucosidase at pH 6.8. The gist of the method: as §1

Data set [3] is described as follows: Inhibition of yeast alpha glucosidase at pH 6.8. More on the design: species or system Saccharomyces cerevisiae. In outline:
as §1

Data set [4] in a line: Dissociation constant, pKa of the compound. The format is physicochemical.

A word on the Ki: it is a dissociation constant, usually derived from enzyme kinetics or from competition with a known ligand. A low value points to tighter binding. Turning to `C[C@H]1NC[C@H](O)[C@@H](O)C1(F)F`, the Ki (in data set [1]; on Alpha-galactosidase; in data set [2]; in data set [3]) was over 1000 µM each time.

What is called pKa is the negative logarithm of the acid dissociation constant. A lower pKa goes with a stronger acid or weaker base. Consider `OC[C@H]1NC[C@@H](O)[C@@H](O)C1(F)F`, for which, in data set [4], the pKa was 5.3.

Turning to `C[C@@H]1NC[C@@H](O)[C@H](O)C1(F)F`, the inhibitory constant (Ki) was 570 µM in data set [1], over 1000 µM on Alpha-galactosidase, 250 µM in data set [2] and over 1000 µM in data set [3].

Source of the values: ChEMBL document CHEMBL1147677, “Synthesis and biological evaluation of glycosidase inhibitors: gem-difluoromethylenated nojirimycin analogues” (J Med Chem, 2006).
